# Data from publication PMC4576993 (Leukemia, 2011).
# Like-named read-outs stand apart in the source and are kept apart here.
# Columns and labels:
# MV4-11 AML cell line = conditions: in vitro; cited from earlier work
# [1] = Renal excretion of vosaroxin and metabolites in urine, 24 h after first dose; assay type: in vivo, human; conditions: 24 h after first dose, 18 and 27 mg/m^2 weekly, eight patients
# [2] = patients with solid tumors, up to 75 mg/m^2/28-day cycle; cited from earlier work
# [3] = test system: phosphorylated H2AX (γH2AX) in peripheral blood blasts; experiment: γH2AX in patient peripheral blood blasts by flow cytometry; assay type: in vivo, human
# Procedure, shortened: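 Peripheral blood blasts from 10 weekly-schedule patients were sampled on days 1 and 8, predose and 2 h postdose. Ficoll-enriched cells were fixed in 70% ethanol at 4 °C and stained in TBS/4% FBS/0.1% Triton X-100. Primary was anti-phospho-Ser139 H2AX or IgG1 isotype (1:500, 2 h), then Alexa488 anti-mouse (1:200, 1 h) with 5 μg/ml RNase, then 2% formaldehyde. Flow cytometry used […]. %γH2AX-positive was set against isotype overlays.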
# bone marrow = conditions: at its MTD, normal mouse model; cited from earlier work
# [4] = non-clinical toxicology studies; no reference given; cited from earlier work
# [5] = assay type: in vivo, human
# Procedure, shortened: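 Open-label 3+3-type escalation in cohorts of 3–6, starting at 18 mg/m2 weekly (days 1, 8, 15) or 9 mg/m2 twice weekly (days 1, 4, 8, 11), 28-day cycles, with modified Fibonacci increments. A cohort was expanded to 6 on any DLT. MTD was the level below that with ≥2/6 DLTs. DLT was assessed in cycle 1 through day 29. Toxicity was graded by NCI CTCAE v3.0. One 25% dose reduction was allowed, with supportive care permitted.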
# [6] = twice weekly (n = 31), Grade 1 or 2
# [7] = twice weekly (n = 31), Grade ≥3
# [8] = two patients with CR, weekly schedule
smiles,measurement,setting,value
"CN[C@H]1CN(c2ccc3c(=O)c(C(=O)O)cn(-c4nccs4)c3n2)C[C@@H]1OC [vosaroxin, (+)-1,4-dihydro-7-(trans-3-methoxy-4-methylamino-1-pyrrolidinyl)-4-oxo-1-(2-thiazolyl)-1,8-naphthyridine-3-carboxylic acid]",Half-maximal (50%) inhibitory concentration (IC50),MV4-11 AML cell line,0.0401 µg/mL
same,IC90,MV4-11 AML cell line,1000 nM
same,Average renal excretion of the total dose infused,[1],2.35%
same,Primary DLT,[2],myelosuppression
same,Increase in γH2AX,"[3]; day 1, 2 h postdose, patients with blasts ≥5%",1.8 fold
same,Increase in γH2AX,"[3]; day 1, 2 h postdose, patients with bone marrow blasts <5% after treatment",2.6 fold
same,Increase in γH2AX,"[3]; day 8, 2 h postdose, patients with blasts ≥5%",1.7 fold
same,Increase in γH2AX,"[3]; day 8, 2 h postdose, patients with bone marrow blasts <5% after treatment",3.8 fold
same,Patients with increased γH2AX after the first dose,"[3]; weekly schedule, 50 mg/m^2 or higher, 2 h postdose day 1",7 of 10
same,Patients with γH2AX higher than at baseline before treatment on day 8,"[3]; weekly schedule, day 8 predose",9 of 10
same,Bone marrow ablation compared with cytarabine,bone marrow,ablated bone marrow more potently than cytarabine
same,Primary adverse effects,[4],myelosuppression and gastrointestinal toxicity
same,30-day all-cause mortality rate,[5]; 73 treated patients,11%
same,Deaths within 30 days after the first dose,[5]; 73 treated patients,Eight
same,"Abdominal pain, % of patients","[5]; Total (n = 73), All grades",22%
same,"Abdominal pain, No. of patients","[5]; Total (n = 73), All grades",16
same,"Anorexia, No. of patients","[5]; Total (n = 73), All grades",30
same,"Diarrhea, % of patients","[5]; Total (n = 73), All grades",49%
same,"Diarrhea, No. of patients","[5]; Total (n = 73), All grades",36
same,"Nausea, % of patients","[5]; Total (n = 73), All grades",63%
same,"Nausea, No. of patients","[5]; Total (n = 73), All grades",46
same,"Peripheral edema, % of patients","[5]; Total (n = 73), All grades",34%
same,"Peripheral edema, No. of patients","[5]; Total (n = 73), All grades",25
same,"Petechiae, % of patients","[5]; Total (n = 73), All grades",21%
same,"Petechiae, No. of patients","[5]; Total (n = 73), All grades",15
same,"Pleural effusion, % of patients","[5]; Total (n = 73), All grades",22%
same,"Pleural effusion, No. of patients","[5]; Total (n = 73), All grades",16
same,"Pyrexia, % of patients","[5]; Total (n = 73), All grades",29%
same,"Pyrexia, No. of patients","[5]; Total (n = 73), All grades",21
same,"Stomatitis, % of patients","[5]; Total (n = 73), All grades",29%
same,"Stomatitis, No. of patients","[5]; Total (n = 73), All grades",21
same,"Clinical manifestation of QTc prolongation, such as torsades de pointes",[5]; all treated patients,No clinical manifestation of QTc prolongation
same,"Stomatitis duration, range",[5]; cycle 1,5 to 39 days
same,Stomatitis median duration,[5]; cycle 1,15 days
same,Stomatitis median onset,[5]; cycle 1,14 days
same,"Stomatitis onset, range",[5]; cycle 1,3 to 20 days
same,Patients experiencing stomatitis grade 1–2,"[5]; cycle 1, overall",12%
same,Patients experiencing stomatitis grade ≥3,"[5]; cycle 1, overall",15%
same,Patients experiencing stomatitis of any grade,"[5]; cycle 1, overall",27%
same,Treatment-related hepatic or renal dysfunction,[5]; doses up to 90 mg/m^2 weekly and 50 mg/m^2 twice weekly,No grade 3 or greater treatment-related hepatic or renal dysfunction was reported
same,"Time of death after first dose, range",[5]; eight deaths within 30 days,11 to 30 days
same,Dose-limiting toxicity (DLT),"[5]; patients with advanced leukemia, both schedules",stomatitis
same,"Abdominal pain, % of patients",[5]; [6],10%
same,"Abdominal pain, No. of patients",[5]; [6],3
same,"Anorexia, % of patients",[5]; [6],39%
same,"Anorexia, No. of patients",[5]; [6],12
same,"Diarrhea, % of patients",[5]; [6],39%
same,"Diarrhea, No. of patients",[5]; [6],12
same,"Dyspnea, No. of patients",[5]; [6],10
same,"Fatigue, No. of patients",[5]; [6],14
same,"Febrile neutropenia, % of patients",[5]; [6],0%
same,"Febrile neutropenia, No. of patients",[5]; [6],0
same,"Infection (20 individual adverse event terms), No. of patients",[5]; [6],10
same,"Nausea, % of patients",[5]; [6],68%
same,"Nausea, No. of patients",[5]; [6],21
same,"Peripheral edema, % of patients",[5]; [6],29%
same,"Peripheral edema, No. of patients",[5]; [6],9
same,"Petechiae, % of patients",[5]; [6],19%
same,"Petechiae, No. of patients",[5]; [6],6
same,"Pleural effusion, % of patients",[5]; [6],16%
same,"Pleural effusion, No. of patients",[5]; [6],5
same,"Pyrexia, % of patients",[5]; [6],19%
same,"Pyrexia, No. of patients",[5]; [6],6
same,"Stomatitis, % of patients",[5]; [6],19%
same,"Stomatitis, No. of patients",[5]; [6],6
same,"Abdominal pain, % of patients",[5]; [7],3%
same,"Abdominal pain, No. of patients",[5]; [7],1
same,"Anorexia, % of patients",[5]; [7],0%
same,"Anorexia, No. of patients",[5]; [7],0
same,"Diarrhea, % of patients",[5]; [7],3%
same,"Diarrhea, No. of patients",[5]; [7],1
same,"Dyspnea, % of patients",[5]; [7],3%
same,"Dyspnea, No. of patients",[5]; [7],1
same,"Fatigue, % of patients",[5]; [7],0%
same,"Fatigue, No. of patients",[5]; [7],0
same,"Febrile neutropenia, No. of patients",[5]; [7],15
same,"Infection (20 individual adverse event terms), No. of patients",[5]; [7],11
same,"Nausea, % of patients",[5]; [7],3%
same,"Nausea, No. of patients",[5]; [7],1
same,"Peripheral edema, % of patients",[5]; [7],0%
same,"Peripheral edema, No. of patients",[5]; [7],0
same,"Petechiae, % of patients",[5]; [7],3%
same,"Petechiae, No. of patients",[5]; [7],1
same,"Pleural effusion, % of patients",[5]; [7],3%
same,"Pleural effusion, No. of patients",[5]; [7],1
same,"Pyrexia, No. of patients",[5]; [7],4
same,"Stomatitis, % of patients",[5]; [7],19%
same,"Stomatitis, No. of patients",[5]; [7],6
same,Time to recovery of peripheral absolute neutrophil counts to >1×10^9/l,[5]; [8],50 days
same,Time to recovery of platelets to ≥100×10^9/l,[5]; [8],28 days
same,"Abdominal pain, No. of patients","[5]; weekly (n = 42), Grade 1 or 2",11
same,"Diarrhea, % of patients","[5]; weekly (n = 42), Grade 1 or 2",52%
same,"Diarrhea, No. of patients","[5]; weekly (n = 42), Grade 1 or 2",22
same,"Dyspnea, % of patients","[5]; weekly (n = 42), Grade 1 or 2",31%
same,"Fatigue, No. of patients","[5]; weekly (n = 42), Grade 1 or 2",19
same,"Febrile neutropenia, % of patients","[5]; weekly (n = 42), Grade 1 or 2",0%
same,"Febrile neutropenia, No. of patients","[5]; weekly (n = 42), Grade 1 or 2",0
same,"Infection (20 individual adverse event terms), % of patients","[5]; weekly (n = 42), Grade 1 or 2",12%
same,"Infection (20 individual adverse event terms), No. of patients","[5]; weekly (n = 42), Grade 1 or 2",5
same,"Nausea, % of patients","[5]; weekly (n = 42), Grade 1 or 2",57%
same,"Nausea, No. of patients","[5]; weekly (n = 42), Grade 1 or 2",24
same,"Peripheral edema, % of patients","[5]; weekly (n = 42), Grade 1 or 2",36%
same,"Peripheral edema, No. of patients","[5]; weekly (n = 42), Grade 1 or 2",15
same,"Petechiae, % of patients","[5]; weekly (n = 42), Grade 1 or 2",19%
same,"Petechiae, No. of patients","[5]; weekly (n = 42), Grade 1 or 2",8
same,"Pleural effusion, % of patients","[5]; weekly (n = 42), Grade 1 or 2",21%
same,"Pleural effusion, No. of patients","[5]; weekly (n = 42), Grade 1 or 2",9
same,"Pyrexia, No. of patients","[5]; weekly (n = 42), Grade 1 or 2",10
same,"Stomatitis, % of patients","[5]; weekly (n = 42), Grade 1 or 2",10%
same,"Stomatitis, No. of patients","[5]; weekly (n = 42), Grade 1 or 2",4
same,"Abdominal pain, % of patients","[5]; weekly (n = 42), Grade ≥3",2%
same,"Abdominal pain, No. of patients","[5]; weekly (n = 42), Grade ≥3",1
same,"Anorexia, % of patients","[5]; weekly (n = 42), Grade ≥3",2%
same,"Anorexia, No. of patients","[5]; weekly (n = 42), Grade ≥3",1
same,"Diarrhea, % of patients","[5]; weekly (n = 42), Grade ≥3",2%
same,"Diarrhea, No. of patients","[5]; weekly (n = 42), Grade ≥3",1
same,"Dyspnea, % of patients","[5]; weekly (n = 42), Grade ≥3",0%
same,"Dyspnea, No. of patients","[5]; weekly (n = 42), Grade ≥3",0
same,"Fatigue, % of patients","[5]; weekly (n = 42), Grade ≥3",2%
same,"Fatigue, No. of patients","[5]; weekly (n = 42), Grade ≥3",1
same,"Febrile neutropenia, No. of patients","[5]; weekly (n = 42), Grade ≥3",28
same,"Infection (20 individual adverse event terms), No. of patients","[5]; weekly (n = 42), Grade ≥3",22
same,"Nausea, % of patients","[5]; weekly (n = 42), Grade ≥3",0%
same,"Nausea, No. of patients","[5]; weekly (n = 42), Grade ≥3",0
same,"Peripheral edema, % of patients","[5]; weekly (n = 42), Grade ≥3",2%
same,"Peripheral edema, No. of patients","[5]; weekly (n = 42), Grade ≥3",1
same,"Petechiae, % of patients","[5]; weekly (n = 42), Grade ≥3",0%
same,"Petechiae, No. of patients","[5]; weekly (n = 42), Grade ≥3",0
same,"Pleural effusion, % of patients","[5]; weekly (n = 42), Grade ≥3",2%
same,"Pleural effusion, No. of patients","[5]; weekly (n = 42), Grade ≥3",1
same,"Pyrexia, % of patients","[5]; weekly (n = 42), Grade ≥3",2%
same,"Pyrexia, No. of patients","[5]; weekly (n = 42), Grade ≥3",1
same,"Stomatitis, % of patients","[5]; weekly (n = 42), Grade ≥3",12%
same,"Stomatitis, No. of patients","[5]; weekly (n = 42), Grade ≥3",5
same,Patients with grade 3 stomatitis as DLT,[5]; weekly schedule,five
